Test results reported in ChEMBL document CHEMBL1138404, “Bisindole alkaloids of the topsentin and hamacanthin classes from a marine sponge Spongosorites sp” (J Nat Prod, 2007).

Legend:
Enterobacter cloacae [1] = assay: Antibacterial activity against […] Enterobacter cloacae 1321E; type: functional
How it was run: (§1)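 Agar dilution MIC: Mueller Hinton agar plates containing 17 serial dilutions of sample (final 25 to 0.002 μg/mL), meropenem and imipenem as standards. Strains grown 18 h at 37 °C in Fleisch extract broth (10% horse serum for some strains), spotted onto plates by automatic inoculator; MIC read after 18 h incubation.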

[2] = Cytotoxicity against human XF498 cell line; type: cell-based; settings: XF498 cells, read-out: ED50 (the source's name)
Pseudomonas aeruginosa [3] = assay: Antibacterial activity against […] Pseudomonas aeruginosa 1771M; type: functional; how it was run: as §1
Escherichia coli [4] = assay: Antibacterial activity against […] Escherichia coli DC2; type: functional; how it was run: as §1
Pseudomonas aeruginosa [5] = assay: Antibacterial activity against […] Pseudomonas aeruginosa 1771; type: functional; how it was run: as §1
Pseudomonas aeruginosa [6] = assay: Antibacterial activity against […] Pseudomonas aeruginosa 1592E; type: functional; how it was run: as §1
Klebsiella oxytoca = assay: Antibacterial activity against […] Klebsiella oxytoca 1082E; type: functional; how it was run: as §1
Enterococcus faecium = assay: Antibacterial activity against […] Streptococcus faecium MD8b; type: functional; how it was run: as §1
[7] = Cytotoxicity against human SK-OV-3 cell line; type: cell-based; settings: SK-OV-3 cells, read-out: ED50 (the source's name)
Staphylococcus aureus [8] = assay: Antibacterial activity against methicillin-resistant Staphylococcus aureus SG511; type: functional; how it was run: as §1
Escherichia coli [9] = assay: Antibacterial activity against […] Escherichia coli 078; type: functional; how it was run: as §1
Streptococcus pyogenes [10] = assay: Antibacterial activity against methicillin-resistant Streptococcus pyogenes 77A; type: functional; how it was run: as §1
Escherichia coli [11] = assay: Antibacterial activity against […] Escherichia coli TEM; type: functional; how it was run: as §1
Enterobacter cloacae [12] = assay: Antibacterial activity against […] Enterobacter cloacae P99; type: functional; how it was run: as §1
Escherichia coli [13] = assay: Antibacterial activity against […] Escherichia coli DC0; type: functional; how it was run: as §1
[14] = Cytotoxicity against human HCT15 cell line; type: cell-based; settings: HCT-15 cells, read-out: ED50 (the source's name)
[15] = Cytotoxicity against human SK-MEL-2 cell line; type: cell-based; settings: SK-MEL-2 cells, read-out: ED50 (the source's name)
Escherichia coli [16] = assay: Antibacterial activity against […] Escherichia coli 1507E; type: functional; how it was run: as §1
Pseudomonas aeruginosa [17] = assay: Antibacterial activity against […] Pseudomonas aeruginosa 9027; type: functional; how it was run: as §1
Klebsiella aerogenes = assay: Antibacterial activity against […] Klebsiella aerogenes 1522E; type: functional; how it was run: as §1
Staphylococcus aureus [18] = assay: Antibacterial activity against methicillin-resistant Staphylococcus aureus 503; type: functional; how it was run: as §1
Staphylococcus aureus [19] = assay: Antibacterial activity against methicillin-resistant Staphylococcus aureus 285; type: functional; how it was run: as §1
[20] = Cytotoxicity against human A549 cell line; type: cell-based; settings: A549 cells, read-out: ED50 (the source's name)
Streptococcus pyogenes [21] = assay: Antibacterial activity against methicillin-resistant Streptococcus pyogenes 308A; type: functional; how it was run: as §1
Salmonella typhimurium = assay: Antibacterial activity against […] Salmonella Typhimurium; type: functional, Salmonella enterica subsp. enterica serovar Typhimurium; settings: Salmonella enterica; how it was run: as §1

O=C(C1=NC(c2c[nH]c3ccccc23)CN1)c1c[nH]c2cc(Br)ccc12 (stereo not given) [SPONGOTINE B]
> 30 µg/mL: CC50 [2] | CC50 [7] | CC50 [14] | CC50 [15] | CC50 [20]
25 µg/mL: MIC (Pseudomonas aeruginosa [3]) | MIC (Escherichia coli [4]) | MIC (Klebsiella oxytoca) | MIC (Staphylococcus aureus [8]) | MIC (Streptococcus pyogenes [10]) | MIC (Staphylococcus aureus [18]) | MIC (Staphylococcus aureus [19]) | MIC (Streptococcus pyogenes [21])
> 25 µg/mL: MIC (Enterobacter cloacae [1]) | MIC (Pseudomonas aeruginosa [5]) | MIC (Pseudomonas aeruginosa [6]) | MIC (Enterococcus faecium) | MIC (Escherichia coli [9]) | MIC (Escherichia coli [11]) | MIC (Enterobacter cloacae [12]) | MIC (Escherichia coli [13]) | MIC (Escherichia coli [16]) | MIC (Pseudomonas aeruginosa [17]) | MIC (Klebsiella aerogenes) | MIC (Salmonella typhimurium)
